In brackets after ≈: the same amount, converted by molar mass. Activity calls are given as the source filed them. No cut-off for these calls is given here.
Key:
Staphylococcus aureus [1] = test: Antibacterial activity against NEO-sensitive Staphylococcus aureus C2 after 15 to 20 hrs by CLSI protocol based microdilution assay; assay type: functional
Method in brief: (§1)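 CLSI broth microdilution MIC in triplicate on exponential-phase cells, ~3×10^5 cells per mL in cation-adjusted Mueller-Hinton broth. Compound was added from 10× stocks in 10% DMSO as serial 2-fold dilutions, final 50 to 0.78 μM. Plates were incubated at 37 °C, humidified, 15-20 h. Growth was read as absorbance at 595 nm, and percent inhibition was averaged over triplicates.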

[2] = Inhibition of AAC(2')-1c (unknown origin)
Homo sapiens [3] = organism: Homo sapiens; test: Displacement of F-NEO from human mitochondrial rRNA-A site C1410U mutant after 10 to 20 mins by fluorescence assay relative to NEO; parameters: concentration or dose not given beside the values
Method in brief: (§2)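 100 nM F-NEO:A-site complex in 10 mM HEPES, 50 mM NaCl, 0.04 mM EDTA, pH 7.0, mixed with ligand and incubated 10-20 min at room temperature. Fluorescence read at ex 485/em 525 nm, in duplicate. Percent binding was computed from the intensities of ligand-treated complex, complex without ligand, and complex with neomycin.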

Streptococcus pyogenes = test: Antibacterial activity against NEO-resistant Streptococcus pyogenes C203 at 6.25 uM after 15 to 20 hrs by CLSI protocol based microdilution assay relative to control; assay type: functional
Method in brief: (§3)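 Exponential-phase cultures were exposed to 6.25 μM compound in duplicate with neomycin as reference, at 37 °C in a humidified incubator for 15-20 h. Broth and culture controls received sterile water with 1% DMSO. Percent growth inhibition was calculated against the growth and background controls.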

Staphylococcus aureus [4] = test: Antibacterial activity against NEO-sensitive Staphylococcus aureus 6538 after 15 to 20 hrs by CLSI protocol based microdilution assay; assay type: functional; method in brief: as §1
[5] = Inhibition of AAC(6')-1e (unknown origin)
Ribosomal RNA A-site [6] = test: Displacement of F-NEO from human cytosolic rRNA-A site after 10 to 20 mins by fluorescence assay relative to NEO; assay type: nucleic-acid assay; parameters: concentration or dose not given beside the values; method in brief: as §2
Staphylococcus aureus [7] = test: Antibacterial activity against methicillin-resistant Staphylococcus aureus M0602 at 6.25 uM after 15 to 20 hrs by CLSI protocol based microdilution assay relative to control; assay type: functional; method in brief: as §3
Staphylococcus aureus [8] = test: Antibacterial activity against NEO-sensitive Staphylococcus aureus NRS77 after 15 to 20 hrs by CLSI protocol based microdilution assay; assay type: functional; method in brief: as §1
[9] = system: Mycolicibacterium smegmatis; test: Antibacterial activity against NEO-sensitive Mycobacterium smegmatis at 6.25 uM after 15 to 20 hrs by CLSI protocol based microdilution assay relative to control; assay type: functional
Method in brief: (§4)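 Single-concentration screen at 6.25 μM against exponential-phase cultures, in duplicate, with NEO as reference. Enterococcus was grown in BHI broth, M. smegmatis in TS broth with 0.05% Tween 80, and all other strains in TS broth. The 1% DMSO water vehicle was added to broth (background) and culture (growth control). Incubation was 37 °C, humidified, 15-20 h. Result is percent growth inhibition.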

Escherichia coli [10] = test: Antibacterial activity against NEO-sensitive Escherichia coli harboring TolC mutant at 6.25 uM after 15 to 20 hrs by CLSI protocol based microdilution assay relative to control; assay type: functional; method in brief: as §3
Ribosomal RNA A-site [11] = test: Displacement of F-NEO from Escherichia coli rRNA-A site after 10 to 20 mins by fluorescence assay; assay type: nucleic-acid assay
Method in brief: (§5)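 A 100 nM F-NEO:A-site RNA complex in 10 mM HEPES, 50 mM NaCl, 0.04 mM EDTA, pH 7.0 was titrated with 2-fold dilutions of ligand from 20 to 0.009 μM, or from 60 or 40 μM for weaker ligands. Incubated 10-20 min at room temperature, fluorescence read at ex 485/em 525 nm. IC50 from dose-response curve fit.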

Staphylococcus aureus [12] = test: Antibacterial activity against methicillin-resistant Staphylococcus aureus SU-5 at 6.25 uM after 15 to 20 hrs by CLSI protocol based microdilution assay relative to control; assay type: functional; method in brief: as §3
[13] = system: Staphylococcus epidermidis; test: Antibacterial activity against NEO-sensitive Staphylococcus epidermidis 12384 at 6.25 uM after 15 to 20 hrs by CLSI protocol based microdilution assay relative to control; assay type: functional; method in brief: as §4
[14] = Inhibition of AAC(3)-4 (unknown origin)
[15] = Displacement of F-NEO from human mitochondrial rRNA-A site C1410U mutant after 10 to 20 mins by fluorescence assay; method in brief: as §5
Staphylococcus aureus [16] = test: Antibacterial activity against NEO-sensitive Staphylococcus aureus C1 after 15 to 20 hrs by CLSI protocol based microdilution assay; assay type: functional; method in brief: as §1
Enterococcus faecium = test: Antibacterial activity against NEO-intermediate sensitive Enterococcus faecium BM4105-RF at 6.25 uM after 15 to 20 hrs by CLSI protocol based microdilution assay relative to control; assay type: functional; method in brief: as §4
Listeria monocytogenes = test: Antibacterial activity against NEO-sensitive Listeria monocytogenes ATCC 19115 at 6.25 uM after 15 to 20 hrs by CLSI protocol based microdilution assay relative to control; assay type: functional; method in brief: as §4
Staphylococcus aureus [17] = test: Antibacterial activity against methicillin-resistant Staphylococcus aureus A960649 at 6.25 uM after 15 to 20 hrs by CLSI protocol based microdilution assay relative to control; assay type: functional; method in brief: as §3
Pseudomonas aeruginosa = test: Antibacterial activity against NEO-resistant Pseudomonas aeruginosa 27853 at 6.25 uM after 15 to 20 hrs by CLSI protocol based microdilution assay relative to control; assay type: functional; method in brief: as §3
Escherichia coli [18] = test: Antibacterial activity against NEO-sensitive Escherichia coli ATCC 25922 at 6.25 uM after 15 to 20 hrs by CLSI protocol based microdilution assay relative to control; assay type: functional; method in brief: as §4
Ribosomal RNA A-site [19] = test: Displacement of F-NEO from human cytosolic rRNA-A site after 10 to 20 mins by fluorescence assay; assay type: nucleic-acid assay; method in brief: as §5
Klebsiella oxytoca = test: Antibacterial activity against NEO-sensitive Klebsiella oxytoca HM-625 at 6.25 uM after 15 to 20 hrs by CLSI protocol based microdilution assay relative to control; assay type: functional; method in brief: as §4
Staphylococcus aureus [20] = test: Antibacterial activity against NEO-sensitive Staphylococcus aureus harboring NorA mutant at 6.25 uM after 15 to 20 hrs by CLSI protocol based microdilution assay relative to control; assay type: functional; method in brief: as §3
Homo sapiens [21] = organism: Homo sapiens; test: Displacement of F-NEO from human mitochondrial rRNA-A site A1490G mutant after 10 to 20 mins by fluorescence assay relative to NEO; method in brief: as §2
Ribosomal RNA A-site [22] = test: Displacement of F-NEO from human mitochondrial rRNA-A site after 10 to 20 mins by fluorescence assay relative to NEO; assay type: nucleic-acid assay; parameters: concentration or dose not given beside the values; method in brief: as §2
Klebsiella pneumoniae = test: Antibacterial activity against Klebsiella pneumoniae NR-151410 at 6.25 uM after 15 to 20 hrs by CLSI protocol based microdilution assay relative to control; assay type: functional; method in brief: as §4
Bacillus anthracis = test: Antibacterial activity against NEO-sensitive Bacillus anthracis BA852 at 6.25 uM after 15 to 20 hrs by CLSI protocol based microdilution assay relative to control; assay type: functional; method in brief: as §3
Escherichia coli [23] = test: Antibacterial activity against multidrug-resistant Escherichia coli H4H at 6.25 uM after 15 to 20 hrs by CLSI protocol based microdilution assay relative to control; assay type: functional; method in brief: as §3
Staphylococcus aureus [24] = test: Antibacterial activity against methicillin-resistant Staphylococcus aureus 33591 at 6.25 uM after 15 to 20 hrs by CLSI protocol based microdilution assay relative to control; assay type: functional; method in brief: as §3
Ribosomal RNA A-site [25] = test: Displacement of F-NEO from human mitochondrial rRNA-A site after 10 to 20 mins by fluorescence assay; assay type: nucleic-acid assay; method in brief: as §5
[26] = Inhibition of APH(2\")-1a (unknown origin)
Staphylococcus aureus [27] = test: Antibacterial activity against NEO-sensitive Staphylococcus aureus 25923 at 6.25 uM after 15 to 20 hrs by CLSI protocol based microdilution assay relative to control; assay type: functional; method in brief: as §4
Acinetobacter baumannii = test: Antibacterial activity against NEO-sensitive Acinetobacter baumannii ATCC 19606 at 6.25 uM after 15 to 20 hrs by CLSI protocol based microdilution assay relative to control; assay type: functional, ATCC 19606 = CIP 70.34 = JCM 6841; method in brief: as §4
Ribosomal RNA A-site [28] = test: Displacement of F-NEO from Escherichia coli rRNA-A site after 10 to 20 mins by fluorescence assay relative to NEO; assay type: nucleic-acid assay; parameters: concentration or dose not given beside the values; method in brief: as §2
[29] = Inhibition of Eis (unknown origin)
[30] = Inhibition of APH(3')-1a (unknown origin)
[31] = Antibacterial activity against NEO-sensitive Enterobacter cloacae 13047 at 6.25 uM after 15 to 20 hrs by CLSI protocol based microdilution assay relative to control; assay type: functional, Enterobacter cloacae subsp. cloacae, ATCC 13047; method in brief: as §4
Enterococcus faecalis = test: Antibacterial activity against NEO-intermediate sensitive Enterococcus faecalis ATCC 29212 at 6.25 uM after 15 to 20 hrs by CLSI protocol based microdilution assay relative to control; assay type: functional; method in brief: as §4

SMILES: NC[C@@H]1O[C@H](O[C@H]2[C@@H](O)[C@H](O[C@@H]3[C@@H](O)[C@H](N)C[C@H](N)[C@H]3O[C@H]3O[C@H](CN)[C@@H](O)[C@H](O)[C@H]3N)O[C@@H]2CNC(=O)CCc2ccc3ccc4cccc5ccc2c3c45)[C@H](N)[C@@H](O)[C@@H]1O
- MIC (Staphylococcus aureus [1]): 25 µM (≈ 21.7 µg/mL)
- inhibition [2]: Active
- inhibition (Homo sapiens [3]): 65%
- Activity (Streptococcus pyogenes): inactive
- MIC (Staphylococcus aureus [4]): 12.5 µM (≈ 10.9 µg/mL)
- inhibition [5]: Active
- inhibition (Ribosomal RNA A-site [6]): 39%
- Activity (Staphylococcus aureus [7]): inactive
- MIC (Staphylococcus aureus [8]): > 25 µM
- Activity [9]: 35%
- Activity (Escherichia coli [10]): inactive
- IC50 (Ribosomal RNA A-site [11]): 310 nM
- Activity (Staphylococcus aureus [12]): inactive
- Activity [13]: 10%
- inhibition [14]: Active
- IC50 [15]: 332 nM
- MIC (Staphylococcus aureus [16]): 25 µM (≈ 21.7 µg/mL)
- Activity (Enterococcus faecium): 0%
- Activity (Listeria monocytogenes): inactive
- Activity (Staphylococcus aureus [17]): 16%
- Activity (Pseudomonas aeruginosa): 14%
- Activity (Escherichia coli [18]): 0%
- IC50 (Ribosomal RNA A-site [19]): 447 nM
- Activity (Klebsiella oxytoca): 5%
- Activity (Staphylococcus aureus [20]): inactive
- inhibition (Homo sapiens [21]): 22%
- inhibition (Ribosomal RNA A-site [22]): 47%
- Activity (Klebsiella pneumoniae): 13%
- Activity (Bacillus anthracis): inactive
- Activity (Escherichia coli [23]): inactive
- Activity (Staphylococcus aureus [24]): 14%
- IC50 (Ribosomal RNA A-site [25]): 373 nM
- inhibition [26]: Active
- Activity (Staphylococcus aureus [27]): 15%
- Activity (Acinetobacter baumannii): 10%
- inhibition (Ribosomal RNA A-site [28]): 33%
- inhibition [29]: Active
- inhibition [30]: Active
- Activity [31]: 0%
- Activity (Enterococcus faecalis): 6%
